Results gathered from unrelated publications.
Target: Serine/threonine-protein kinase Nek6 (NEK6, Homo sapiens, UniProt Q9HC98)
Observed: enzyme activity
Mode: inhibitor

SMILES | method | concentration | remaining activity [%]
Cc1[nH]c(/C=C2\C(=O)Nc3ccc(F)cc32)c(C)c1C(=O)N[C@H]1CCN(C(=O)N(C)C)C1 | – | 1 µM | 126
Cc1ccc(C(=O)Nc2ccc(CN3CCN(C)CC3)c(C(F)(F)F)c2)cc1C#Cc1cnc2cccnn12 | – | 23.5 nM | 100
O=C(Nc1cnn(-c2csc(C(=O)NC3COC3)c2)c1)Nc1c(F)cccc1Cl | – | 5 µM | 86.8
COc1cc(Nc2cnc(C#N)c(O[C@H](C)CN(C)C)n2)ncc1-c1cnn(C)c1 | radiometric | 1 µM | 97
CCN(CC)CCNC(=O)c1c(C)[nH]c(/C=C2\C(=O)Nc3ccc(F)cc32)c1C | – | 0.1 µM | 99
CC(C)(C)c1nc(-c2cccc(NS(=O)(=O)c3c(F)cccc3F)c2F)c(-c2ccnc(N)n2)s1 | radiometric | 1 µM | 99
CC(C)(O)[C@H]1CC[C@H](Nc2ccc3ncc(-c4cccc(C(F)(F)F)c4)n3n2)CC1 | – | 1 µM | 99.7
O=C(Nc1cnn(-c2csc(C(=O)NC3COC3)c2)c1)Nc1ccccc1Cl | – | 5 µM | 99.6
Cc1cnc(NC2CCOCC2)nc1-n1cnc(C(=O)NC(CN)c2cc(F)cc(Cl)c2)c1 (stereo not drawn) | radiometric | 1 µM | 55
CCCOc1ccc(OC)c(F)c1C(=O)c1ccc(C(=O)N[C@@H]2CNC[C@H]2NC(=O)c2ccc3[nH]ncc3c2)cc1 | – | 10 µM | 96
Oc1cccc(-c2nc(N3CCOCC3)c3oc4ncccc4c3n2)c1 | – | 10 µM | 87
Nc1nc(Nc2ccccc2)sc1C(=O)c1c(F)cccc1F | – | 10 µM | 97
